Measured values as given in ChEMBL document CHEMBL6134766, “Design, synthesis, and evaluation of benzhydrylpiperazine-based novel dual COX-2/5-LOX inhibitors with anti-inflammatory and anti-cancer activity” (RSC Med Chem, 2025).
Structures can show the parent of a compound that is named as a salt. Calls of active or inactive are those of the source. The calls are words filed in the database; no cut-off is given here.

Tests used:
[1] = target: T1, Prostaglandin G/H synthase 1 (Ovis aries, UniProt P05979); assay: Inhibition of ovine COX-1 using arachidonic acid as substrate in presence of hemin by TMPD reagent-based colorimetry
T1 sequence (P05979 whole entry): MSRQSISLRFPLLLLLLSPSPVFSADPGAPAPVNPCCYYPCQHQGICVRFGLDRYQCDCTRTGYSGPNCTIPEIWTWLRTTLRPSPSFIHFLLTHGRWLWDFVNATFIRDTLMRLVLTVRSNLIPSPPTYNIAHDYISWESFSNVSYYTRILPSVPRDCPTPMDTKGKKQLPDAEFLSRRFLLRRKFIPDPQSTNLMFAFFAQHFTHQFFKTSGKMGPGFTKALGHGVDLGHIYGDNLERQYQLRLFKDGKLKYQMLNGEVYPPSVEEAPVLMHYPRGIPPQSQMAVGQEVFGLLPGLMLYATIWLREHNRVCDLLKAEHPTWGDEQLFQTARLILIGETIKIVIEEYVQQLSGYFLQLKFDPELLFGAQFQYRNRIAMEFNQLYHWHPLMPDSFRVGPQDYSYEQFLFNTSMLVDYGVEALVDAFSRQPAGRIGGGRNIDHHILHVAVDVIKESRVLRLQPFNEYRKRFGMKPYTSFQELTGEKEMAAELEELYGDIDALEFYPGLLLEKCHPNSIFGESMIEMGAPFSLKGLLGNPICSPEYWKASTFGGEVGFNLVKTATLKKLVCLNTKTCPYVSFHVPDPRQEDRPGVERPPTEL

[2] = target: T2, Polyunsaturated fatty acid 5-lipoxygenase (Homo sapiens, UniProt P09917); assay: Inhibition of 5-LOX (unknown origin) using arachidonic acid as substrate preincubated for 5 mins followed by substrate addition measured after 10 mins by spectrophotometry
T2 sequence (P09917 whole entry): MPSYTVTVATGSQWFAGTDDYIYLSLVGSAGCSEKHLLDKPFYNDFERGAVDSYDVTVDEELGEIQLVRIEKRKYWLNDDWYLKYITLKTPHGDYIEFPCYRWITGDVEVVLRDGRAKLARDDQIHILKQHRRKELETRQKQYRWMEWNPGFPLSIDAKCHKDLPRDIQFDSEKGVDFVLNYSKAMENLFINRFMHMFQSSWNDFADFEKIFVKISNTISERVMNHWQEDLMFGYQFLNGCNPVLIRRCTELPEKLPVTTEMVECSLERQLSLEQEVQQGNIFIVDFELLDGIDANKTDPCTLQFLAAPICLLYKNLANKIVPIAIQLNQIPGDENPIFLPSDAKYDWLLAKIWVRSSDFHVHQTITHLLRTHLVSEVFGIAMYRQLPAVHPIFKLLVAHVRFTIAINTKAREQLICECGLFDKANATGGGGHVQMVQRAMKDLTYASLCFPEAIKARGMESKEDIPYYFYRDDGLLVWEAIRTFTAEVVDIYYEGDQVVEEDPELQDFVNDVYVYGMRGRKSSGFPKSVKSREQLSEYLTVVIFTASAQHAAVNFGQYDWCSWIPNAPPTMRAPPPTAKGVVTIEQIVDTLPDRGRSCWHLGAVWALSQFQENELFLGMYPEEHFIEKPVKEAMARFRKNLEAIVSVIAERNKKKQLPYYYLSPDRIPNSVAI

[3] = test system: Rattus norvegicus; assay: Anti-inflammatory activity in arachidonic acid-induced paw edema Wistar rat model assessed as swelling thickness of paw at 10 mg/kg, po measured after 1 hr by digital vernier caliper (reference value: 6.51 +/- 0.37 millimeter); format: functional
[4] = test system: Rattus norvegicus; assay: Anti-inflammatory activity in arachidonic acid-induced paw edema Wistar rat model assessed as protection against swelling thickness of paw at 10 mg/kg, po measured after 1 hr by digital vernier caliper (reference value: 0 %); format: functional
[5] = test system: Rattus norvegicus; assay: Cardio-protective activity in ISO-treated Wistar rat assessed as decrease in serum LDH level at 10 mg/kg, po; format: functional, organism-based
How it was run: (§1)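 Rats (n = 6/group) given ISO 100 mg kg−1 s.c., then oral test compound in 0.3% CMC; vehicle controls. Retro-orbital blood, serum separated at 4000 rpm, 4 °C, 10 min; LDH and CK-MB by commercial kits; mean ± SD.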

[6] = test system: Rattus norvegicus; assay: Cardio-protective activity in ISO-treated Wistar rat assessed as decrease in serum CK-MB level at 10 mg/kg, po; format: functional, organism-based; how it was run: as §1
[7] = test system: A549; assay: Cytotoxicity against human A549 cells assessed as growth inhibition incubated for 48 hrs by SRB assay; conditions: A549, 48 h
[8] = test system: COLO 205; assay: Cytotoxicity against human COLO 205 cells assessed as growth inhibition incubated for 48 hrs by SRB assay; conditions: COLO 205, 48 h
[9] = test system: MIA PaCa-2; assay: Cytotoxicity against human MIA PaCa-2 cells assessed as growth inhibition incubated for 48 hrs by SRB assay; conditions: MIA PaCa-2, 48 h

IC50 [1] [µM] | IC50 [2] [µM] | Compound | also measured
38.4 | 9.81 | Clc1ccc(C(c2ccccc2)N2CCN(Cc3nnc(-c4ccccc4)o3)CC2)cc1 (configuration not stated) | 
34.2 | 11.6 | Fc1ccc(-c2nnc(CN3CCN(C(c4ccccc4)c4ccc(Cl)cc4)CC3)o2)cc1 (configuration not stated) | 
36.3 | 15.3 | COc1cccc(-c2nnc(CN3CCN(C(c4ccccc4)c4ccc(Cl)cc4)CC3)o2)c1 (configuration not stated) | 
23 | 15 | N#Cc1cccc(-c2nnc(CN3CCN(C(c4ccccc4)c4ccc(Cl)cc4)CC3)o2)c1 (configuration not stated) | 
37.7 | 18 | O=[N+]([O-])c1cc(-c2nnc(CN3CCN(C(c4ccccc4)c4ccc(Cl)cc4)CC3)o2)cc([N+](=O)[O-])c1 (configuration not stated) | 
27.9 | 9.4 | FC(F)(F)Oc1ccc(-c2nnc(CN3CCN(C(c4ccccc4)c4ccc(Cl)cc4)CC3)o2)cc1 (configuration not stated) | 
32 | 16.2 | Clc1ccc(C(c2ccccc2)N2CCN(Cc3nnc(-c4cccc(Cl)c4)o3)CC2)cc1 (configuration not stated) | 
32.7 | 19.9 | Fc1cc(F)c(-c2nnc(CN3CCN(C(c4ccccc4)c4ccc(Cl)cc4)CC3)o2)cc1F (configuration not stated) | 
30.7 | 9.89 | Cc1cccc(-c2nnc(CN3CCN(C(c4ccccc4)c4ccc(Cl)cc4)CC3)o2)c1 (configuration not stated) | 
32.1 | 18.1 | Cc1ccc(-c2nnc(CN3CCN(C(c4ccccc4)c4ccc(Cl)cc4)CC3)o2)cc1 (configuration not stated) | 
30.3 | 14.4 | Clc1ccc(C(c2ccccc2)N2CCN(Cc3nnc(-c4ccc(Cl)cc4Cl)o3)CC2)cc1 (configuration not stated) | 
 |  | Cc1ccc(-c2cc(C(F)(F)F)nn2-c2ccc(S(N)(=O)=O)cc2)cc1 [CELECOXIB] | Activity [3]: 1.79 mm; Activity [4]: 72.59%; Activity [5]: inactive; Activity [6]: inactive
36.3 | 20.3 | Oc1cccc(-c2nnc(CN3CCN(C(c4ccccc4)c4ccc(Cl)cc4)CC3)o2)c1 (configuration not stated) | 
 |  | COc1cccc2c1C(=O)c1c(O)c3c(c(O)c1C2=O)C[C@@](O)(C(=O)CO)C[C@@H]3O[C@H]1C[C@H](N)[C@H](O)[C@H](C)O1 [DOXORUBICIN HYDROCHLORIDE] | GI50 [7]: 0.077 µM; GI50 [8]: 0.1 µM; GI50 [9]: 0.002 µM
38.5 | 11.2 | O=[N+]([O-])c1cc(-c2nnc(CN3CCN(C(c4ccccc4)c4ccc(Cl)cc4)CC3)o2)ccc1Cl (configuration not stated) | 
34.8 | 9.33 | Fc1ccc(-c2nnc(CN3CCN(C(c4ccccc4)c4ccc(Cl)cc4)CC3)o2)c(F)c1 (configuration not stated) | 
36.3 | 10.8 | Oc1ccc(-c2nnc(CN3CCN(C(c4ccccc4)c4ccc(Cl)cc4)CC3)o2)cc1 (configuration not stated) | 
29.9 | 13.5 | O=[N+]([O-])c1ccccc1-c1nnc(CN2CCN(C(c3ccccc3)c3ccc(Cl)cc3)CC2)o1 (configuration not stated) | 
 |  | CC(c1cc2ccccc2s1)N(O)C(N)=O (configuration not stated) [ZILEUTON] | Activity [3]: 3.39 mm; Activity [4]: 47.95%
25.5 | 13.5 | N#Cc1ccc(-c2nnc(CN3CCN(C(c4ccccc4)c4ccc(Cl)cc4)CC3)o2)cc1 (configuration not stated) | 
27 | 13.7 | FC(F)(F)c1ccc(-c2nnc(CN3CCN(C(c4ccccc4)c4ccc(Cl)cc4)CC3)o2)cc1 (configuration not stated) | 
34.5 | 10.3 | COc1ccc(-c2nnc(CN3CCN(C(c4ccccc4)c4ccc(Cl)cc4)CC3)o2)cc1 (configuration not stated) | 
